In brackets after ≈: the same amount, converted by molar mass.
Columns and labels:
[1] = molecular target: T1, Leucine--tRNA ligase, mitochondrial (Homo sapiens, UniProt Q15031); experiment: Inhibition of human N-terminal 6His-tagged mitochondrial LeuRS expressed in Escherichia coli BL21(DE3) assessed as L-[14C]leucine incorporation in to Escherichia coli tRNA after 20 mins by liquid scintillation counting analysis
T1 sequence (Q15031 whole entry): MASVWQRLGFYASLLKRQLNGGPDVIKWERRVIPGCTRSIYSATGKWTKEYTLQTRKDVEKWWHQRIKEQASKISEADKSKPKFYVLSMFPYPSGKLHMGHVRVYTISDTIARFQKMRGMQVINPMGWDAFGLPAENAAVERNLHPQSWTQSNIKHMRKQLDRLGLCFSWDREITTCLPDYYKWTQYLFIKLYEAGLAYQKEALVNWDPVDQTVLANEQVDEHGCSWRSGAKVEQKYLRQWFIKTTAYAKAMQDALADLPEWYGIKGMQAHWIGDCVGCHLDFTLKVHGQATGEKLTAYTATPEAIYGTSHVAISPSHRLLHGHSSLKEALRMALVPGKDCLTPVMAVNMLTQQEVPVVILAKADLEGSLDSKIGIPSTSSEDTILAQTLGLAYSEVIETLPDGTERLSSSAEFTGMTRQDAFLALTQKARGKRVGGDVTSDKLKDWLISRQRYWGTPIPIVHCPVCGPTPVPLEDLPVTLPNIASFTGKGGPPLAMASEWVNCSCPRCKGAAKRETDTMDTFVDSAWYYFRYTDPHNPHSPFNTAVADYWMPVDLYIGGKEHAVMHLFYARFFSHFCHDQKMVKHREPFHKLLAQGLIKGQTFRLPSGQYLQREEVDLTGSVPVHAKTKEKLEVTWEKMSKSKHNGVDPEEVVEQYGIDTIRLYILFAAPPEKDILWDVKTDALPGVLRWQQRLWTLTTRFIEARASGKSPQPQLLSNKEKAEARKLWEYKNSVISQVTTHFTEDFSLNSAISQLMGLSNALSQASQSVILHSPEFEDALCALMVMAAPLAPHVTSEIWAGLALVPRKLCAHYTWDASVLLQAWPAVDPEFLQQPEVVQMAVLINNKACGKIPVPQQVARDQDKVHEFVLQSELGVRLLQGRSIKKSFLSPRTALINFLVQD
Outline: (§1)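 N-terminal His6-tagged LeuRS expressed in E. coli BL21(DE3), codon-optimized. 50 mM HEPES-KOH pH 8.0, 30 mM MgCl2, 30 mM KCl, 13 μM L-[14C]leucine, 15 μM tRNA (E. coli total; brewer's yeast for human cytoplasmic enzyme), 0.02% BSA, 1 mM DTT, 30 °C. Inhibitor preincubated 20 min, started with 4 mM ATP, TCA-quenched after 7 min, filtered, scintillation counted; four-parameter logistic IC50.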

[2] = tested on: Mycobacterium tuberculosis; experiment: Antimicrobial activity against Mycobacterium tuberculosis H37Rv infected in C57BL/6J mouse assessed as 2 log reduction in bacterial load in lungs administered qd for 8 consecutive days starting on day 1 post infection measured 24 hrs post last dose; assay type: functional
[3] = tested on: Mycobacterium tuberculosis; experiment: Antimicrobial activity against Mycobacterium tuberculosis H37Rv; assay type: functional
cytoplasmic LeuRS = experiment: Selectivity index, ratio of EC50 for inhibition of cytoplasmic LeuRS in HepG2 cells assessed as reduction in protein synthesis to MIC for Mycobacterium tuberculosis H37Rv; assay type: toxicity, cell-based; settings: human, read-out: Selectivity Index
Outline: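 Ratio of HepG2 protein-synthesis EC50 to MIC against M. tuberculosis H37Rv.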

Leucine--tRNA ligase = molecular target: T2, Leucine--tRNA ligase (Mycobacterium tuberculosis (strain ATCC 25618 / H37Rv), UniProt P9WFV1); experiment: Inhibition of Mycobacterium tuberculosis H37Rv N-terminal 6His-tagged LeuRS expressed in Escherichia coli BL21(DE3) assessed as L-[14C]leucine incorporation in to Escherichia coli tRNA after 20 mins by liquid scintillation counting analysis; outline: as §1
T2 sequence (P9WFV1 whole entry): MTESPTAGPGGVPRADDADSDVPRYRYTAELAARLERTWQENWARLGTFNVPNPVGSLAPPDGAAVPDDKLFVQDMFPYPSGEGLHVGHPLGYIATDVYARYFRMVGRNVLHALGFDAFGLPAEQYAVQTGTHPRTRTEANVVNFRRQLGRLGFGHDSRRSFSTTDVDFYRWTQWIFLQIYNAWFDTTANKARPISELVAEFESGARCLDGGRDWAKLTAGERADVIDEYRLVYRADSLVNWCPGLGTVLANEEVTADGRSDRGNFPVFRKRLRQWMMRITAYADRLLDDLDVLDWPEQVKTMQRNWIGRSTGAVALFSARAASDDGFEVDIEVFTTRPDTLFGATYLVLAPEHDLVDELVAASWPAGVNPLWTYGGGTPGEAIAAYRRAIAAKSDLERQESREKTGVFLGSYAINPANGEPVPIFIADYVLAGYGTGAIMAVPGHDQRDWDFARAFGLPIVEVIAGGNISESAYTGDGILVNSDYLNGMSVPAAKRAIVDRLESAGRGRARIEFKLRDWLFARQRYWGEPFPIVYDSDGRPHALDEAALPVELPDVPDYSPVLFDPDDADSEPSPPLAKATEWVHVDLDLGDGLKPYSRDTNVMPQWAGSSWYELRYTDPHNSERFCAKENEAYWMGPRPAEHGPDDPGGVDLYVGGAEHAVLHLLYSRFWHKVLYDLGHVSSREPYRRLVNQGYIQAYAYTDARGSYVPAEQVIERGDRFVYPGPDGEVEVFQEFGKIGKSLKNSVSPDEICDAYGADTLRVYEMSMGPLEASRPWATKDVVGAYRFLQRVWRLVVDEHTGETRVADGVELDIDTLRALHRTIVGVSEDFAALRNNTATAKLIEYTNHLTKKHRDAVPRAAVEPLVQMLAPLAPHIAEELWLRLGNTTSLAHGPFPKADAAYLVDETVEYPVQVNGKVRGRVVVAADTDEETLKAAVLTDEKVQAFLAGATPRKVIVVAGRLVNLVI

HepG2 = experiment: Cytotoxicity against human HepG2 cells assessed as reduction in cell viability after 48 hrs by CellTiter-Glo assay; assay type: cell-based; settings: HepG2, 48 h
Outline: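 HepG2 cells seeded at 10 000/well in EMEM with 5% FCS and 2 mM glutamine. After 24 h, ten 1:2 serial compound dilutions (0.5% DMSO final) added in duplicate for 48 h. Read-out by CellTiter-Glo luminescence per table footnote; the method text also describes resazurin fluorescence (ex 515/em 590 nm). Sigmoidal variable-slope fit.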

[4] = molecular target: Leucine--tRNA ligase, cytoplasmic (Homo sapiens, UniProt Q9P2J5); experiment: Inhibition of cytoplasmic LeuRS in human HepG2 cells assessed as reduction in protein synthesis preincubated for 48 hrs followed by L-[14C]leucine addition measured after 3 hrs by liquid scintillation counting analysis; assay type: cell-based
Chain of Leucine--tRNA ligase, cytoplasmic (Q9P2J5 whole entry): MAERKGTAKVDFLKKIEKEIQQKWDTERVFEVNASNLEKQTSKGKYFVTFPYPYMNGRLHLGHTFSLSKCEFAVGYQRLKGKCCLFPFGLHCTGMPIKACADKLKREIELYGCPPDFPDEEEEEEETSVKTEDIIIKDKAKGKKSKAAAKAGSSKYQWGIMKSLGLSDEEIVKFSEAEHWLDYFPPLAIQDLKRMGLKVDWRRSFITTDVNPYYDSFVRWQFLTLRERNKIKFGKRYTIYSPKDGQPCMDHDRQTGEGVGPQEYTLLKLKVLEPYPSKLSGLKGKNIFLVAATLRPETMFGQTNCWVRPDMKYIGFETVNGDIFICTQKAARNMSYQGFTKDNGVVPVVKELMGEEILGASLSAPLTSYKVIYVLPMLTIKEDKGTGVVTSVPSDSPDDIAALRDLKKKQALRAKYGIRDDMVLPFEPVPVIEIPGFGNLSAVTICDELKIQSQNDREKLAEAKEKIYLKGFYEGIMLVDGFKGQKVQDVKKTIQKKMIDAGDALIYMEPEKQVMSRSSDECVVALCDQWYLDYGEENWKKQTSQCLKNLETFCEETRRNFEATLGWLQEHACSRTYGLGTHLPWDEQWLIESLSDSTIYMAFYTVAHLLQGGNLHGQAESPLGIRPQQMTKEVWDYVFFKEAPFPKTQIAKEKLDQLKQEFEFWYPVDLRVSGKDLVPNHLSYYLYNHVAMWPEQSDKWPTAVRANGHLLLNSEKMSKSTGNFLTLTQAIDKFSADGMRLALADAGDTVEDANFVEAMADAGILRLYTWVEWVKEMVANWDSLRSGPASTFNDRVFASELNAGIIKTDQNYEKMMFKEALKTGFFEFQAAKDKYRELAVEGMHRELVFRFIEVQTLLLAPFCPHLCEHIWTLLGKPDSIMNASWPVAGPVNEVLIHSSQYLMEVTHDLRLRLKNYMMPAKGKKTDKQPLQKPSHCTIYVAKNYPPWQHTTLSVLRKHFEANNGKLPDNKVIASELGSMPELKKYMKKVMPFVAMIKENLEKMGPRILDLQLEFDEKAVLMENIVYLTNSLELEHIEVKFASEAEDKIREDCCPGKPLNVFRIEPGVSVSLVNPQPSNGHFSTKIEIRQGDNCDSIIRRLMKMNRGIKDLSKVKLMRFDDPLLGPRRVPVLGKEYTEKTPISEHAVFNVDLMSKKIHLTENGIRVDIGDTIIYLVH
Outline: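 HepG2 cells in DMEM/10% FCS, 3000 cells/well, exposed to compound dilutions (0.5% DMSO final) for 48 h at 37 °C. Medium then replaced with fresh medium containing 0.5 μCi L-[14C]leucine and the same compound levels for 3 h. Cells trypsinised, precipitated in ice-cold 20% TCA, filtered, washed, scintillation counted; curve-fit EC50; mean of at least duplicates.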

SMILES	IC50 [1]	ED99 [2]	MIC [3]	selectivity ratio (cytoplasmic LeuRS)	IC50 (Leucine--tRNA ligase)	EC50 (HepG2)	EC50 [4]
Cl.NC[C@H]1OB(O)c2c(OCCO)ccc(Cl)c21	> 300 µM	0.4 mg/kg	0.08 µM	1710	0.2 µM	381 µM	137 µM
CCOc1ccc(Br)c2c1B(O)O[C@@H]2CN	> 300 µM	< 1 mg/kg	0.1 µM (≈ 0.0286 µg/mL)	305	0.075 µM	47.1 µM	30.5 µM
